ChEMBL document CHEMBL2062435, “Synthesis and in vitro antibacterial activity of gemifloxacin derivatives containing a substituted benzyloxime moiety” (2012)

Assays:
Assay type in all cases: functional
Escherichia coli [1] = experiment: Antimicrobial activity against Escherichia coli 10-1 after 18-24 hrs by two-fold serial dilution method
Method in brief: (§1)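 Agar-medium twofold serial dilution against Gram-positive and Gram-negative strains; MIC taken as the lowest compound concentration giving complete inhibition of bacterial growth after incubation at 35 °C for 18-24 h.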

Enterococcus faecium [2] = experiment: Antimicrobial activity against Enterococcus faecium 10-9 after 18-24 hrs by two-fold serial dilution method; method in brief: as §1
[3] = test system: Staphylococcus epidermidis; experiment: Ratio of gemifloxacin MIC to compound MIC for extended spectrum beta-lactamases-producing methicillin-sensitive Staphylococcus epidermidis 10-13 after 18-24 hrs by two-fold serial dilution method
Pseudomonas aeruginosa [4] = experiment: Antimicrobial activity against extended spectrum beta-lactamases-producing Pseudomonas aeruginosa 10-9 after 18-24 hrs by two-fold serial dilution method; method in brief: as §1
Staphylococcus aureus [5] = experiment: Ratio of levofloxacin MIC to compound MIC for extended spectrum beta-lactamases-producing methicillin-sensitive Staphylococcus aureus 10-14 after 18-24 hrs by two-fold serial dilution method
Method in brief: (§2)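 MICs were determined by the standard twofold serial dilution method on agar media against the test strains, with levofloxacin run as a reference. MIC is the lowest concentration giving complete inhibition of bacterial growth after 18–24 h incubation at 35 °C. The ratio is levofloxacin MIC divided by test-compound MIC.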

Staphylococcus aureus [6] = experiment: Antimicrobial activity against methicillin-resistant Staphylococcus aureus clinical isolate after 18-24 hrs by two-fold serial dilution method
Method in brief: (§3)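 Agar twofold serial dilution MIC against clinical isolates. MIC was taken as the lowest concentration giving complete inhibition of bacterial growth after incubation at 35 °C for 18-24 h.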

[7] = test system: Staphylococcus epidermidis; experiment: Ratio of gemifloxacin MIC to compound MIC for extended spectrum beta-lactamases-producing methicillin-sensitive Staphylococcus epidermidis 10-11 after 18-24 hrs by two-fold serial dilution method
Klebsiella pneumoniae [8] = experiment: Antimicrobial activity against extended spectrum beta-lactamases-producing Klebsiella pneumoniae 10-2 after 18-24 hrs by two-fold serial dilution method; method in brief: as §1
Streptococcus pneumoniae [9] = experiment: Ratio of levofloxacin MIC to compound MIC for extended spectrum beta-lactamases-producing Streptococcus pneumoniae 10-4 after 18-24 hrs by two-fold serial dilution method; method in brief: as §2
Streptococcus pneumoniae [10] = experiment: Antimicrobial activity against extended spectrum beta-lactamases-producing Streptococcus pneumoniae 10-1 after 18-24 hrs by two-fold serial dilution method; method in brief: as §1
Enterococcus faecalis [11] = experiment: Ratio of gemifloxacin MIC to compound MIC for Enterococcus faecalis 10-7 after 18-24 hrs by two-fold serial dilution method
[12] = test system: Staphylococcus epidermidis; experiment: Ratio of gemifloxacin MIC to compound MIC for extended spectrum beta-lactamases-producing methicillin-sensitive Staphylococcus epidermidis 10-15 after 18-24 hrs by two-fold serial dilution method
Escherichia coli [13] = experiment: Antimicrobial activity against Escherichia coli 10-2 after 18-24 hrs by two-fold serial dilution method; method in brief: as §1
Staphylococcus aureus [14] = experiment: Ratio of gemifloxacin MIC to compound MIC for extended spectrum beta-lactamases-producing methicillin-sensitive Staphylococcus aureus 10-14 after 18-24 hrs by two-fold serial dilution method
Pseudomonas aeruginosa [15] = experiment: Antimicrobial activity against Pseudomonas aeruginosa 10-12 after 18-24 hrs by two-fold serial dilution method; method in brief: as §1
Enterococcus faecalis [16] = experiment: Antimicrobial activity against Enterococcus faecalis 10-6 after 18-24 hrs by two-fold serial dilution method; method in brief: as §1
Klebsiella pneumoniae [17] = experiment: Antimicrobial activity against Klebsiella pneumoniae 10-4 after 18-24 hrs by two-fold serial dilution method; method in brief: as §1
[18] = test system: Staphylococcus epidermidis; experiment: Antimicrobial activity against extended spectrum beta-lactamases-producing methicillin-resistant Staphylococcus epidermidis 10-10 after 18-24 hrs by two-fold serial dilution method; method in brief: as §3
Enterococcus faecalis [19] = experiment: Antimicrobial activity against Enterococcus faecalis 10-7 after 18-24 hrs by two-fold serial dilution method; method in brief: as §1
Enterococcus faecalis [20] = experiment: Ratio of gemifloxacin MIC to compound MIC for Enterococcus faecalis 10-6 after 18-24 hrs by two-fold serial dilution method
Enterococcus faecalis [21] = experiment: Ratio of levofloxacin MIC to compound MIC for Enterococcus faecalis 10-6 after 18-24 hrs by two-fold serial dilution method
Enterococcus faecalis [22] = experiment: Ratio of levofloxacin MIC to compound MIC for Enterococcus faecalis 10-7 after 18-24 hrs by two-fold serial dilution method
Enterococcus faecium [23] = experiment: Ratio of levofloxacin MIC to compound MIC for Enterococcus faecium 10-5 after 18-24 hrs by two-fold serial dilution method
Pseudomonas aeruginosa [24] = experiment: Antimicrobial activity against extended spectrum beta-lactamases-producing Pseudomonas aeruginosa 10-15 after 18-24 hrs by two-fold serial dilution method; method in brief: as §1
[25] = test system: Staphylococcus epidermidis; experiment: Antimicrobial activity against extended spectrum beta-lactamases-producing methicillin-sensitive Staphylococcus epidermidis 10-11 after 18-24 hrs by two-fold serial dilution method; method in brief: as §1
Klebsiella pneumoniae [26] = experiment: Antimicrobial activity against Klebsiella pneumoniae 10-3 after 18-24 hrs by two-fold serial dilution method; method in brief: as §1
Escherichia coli [27] = experiment: Antimicrobial activity against extended spectrum beta-lactamases-producing Escherichia coli 10-2 after 18-24 hrs by two-fold serial dilution method; method in brief: as §1
[28] = test system: Staphylococcus epidermidis; experiment: Ratio of levofloxacin MIC to compound MIC for extended spectrum beta-lactamases-producing methicillin-sensitive Staphylococcus epidermidis 10-13 after 18-24 hrs by two-fold serial dilution method; method in brief: as §2
Enterococcus faecalis [29] = experiment: Ratio of levofloxacin MIC to compound MIC for Enterococcus faecalis 10-5 after 18-24 hrs by two-fold serial dilution method
Staphylococcus aureus [30] = experiment: Antimicrobial activity against extended spectrum beta-lactamases-producing methicillin-sensitive Staphylococcus aureus 10-14 after 18-24 hrs by two-fold serial dilution method; method in brief: as §1
Pseudomonas aeruginosa [31] = experiment: Antimicrobial activity against extended spectrum beta-lactamases-producing Pseudomonas aeruginosa 10-20 after 18-24 hrs by two-fold serial dilution method; method in brief: as §1
Escherichia coli [32] = experiment: Antimicrobial activity against extended spectrum beta-lactamases-producing Escherichia coli 10-3 after 18-24 hrs by two-fold serial dilution method; method in brief: as §1
Pseudomonas aeruginosa [33] = experiment: Antimicrobial activity against extended spectrum beta-lactamases-producing Pseudomonas aeruginosa 10-5 after 18-24 hrs by two-fold serial dilution method; method in brief: as §1
Streptococcus pneumoniae [34] = experiment: Ratio of gemifloxacin MIC to compound MIC for extended spectrum beta-lactamases-producing Streptococcus pneumoniae 10-4 after 18-24 hrs by two-fold serial dilution method
Escherichia coli [35] = experiment: Antimicrobial activity against extended spectrum beta-lactamases-producing Escherichia coli 10-4 after 18-24 hrs by two-fold serial dilution method; method in brief: as §1
Staphylococcus aureus [36] = experiment: Antimicrobial activity against extended spectrum beta-lactamases-producing methicillin-sensitive Staphylococcus aureus 10-13 after 18-24 hrs by two-fold serial dilution method; method in brief: as §1
Enterococcus faecalis [37] = experiment: Ratio of gemifloxacin MIC to compound MIC for Enterococcus faecalis 10-5 after 18-24 hrs by two-fold serial dilution method
Streptococcus pneumoniae [38] = experiment: Ratio of gemifloxacin MIC to compound MIC for extended spectrum beta-lactamases-producing Streptococcus pneumoniae 10-1 after 18-24 hrs by two-fold serial dilution method
Enterococcus faecium [39] = experiment: Ratio of gemifloxacin MIC to compound MIC for Enterococcus faecium 10-5 after 18-24 hrs by two-fold serial dilution method
[40] = test system: Staphylococcus epidermidis; experiment: Antimicrobial activity against extended spectrum beta-lactamases-producing methicillin-sensitive Staphylococcus epidermidis 10-13 after 18-24 hrs by two-fold serial dilution method; method in brief: as §1
Staphylococcus aureus [41] = experiment: Ratio of gemifloxacin MIC to compound MIC for extended spectrum beta-lactamases-producing methicillin-sensitive Staphylococcus aureus 10-13 after 18-24 hrs by two-fold serial dilution method
Escherichia coli [42] = experiment: Antimicrobial activity against Escherichia coli 10-3 after 18-24 hrs by two-fold serial dilution method; method in brief: as §1

`COc1ccc(OC)c(CO/N=C2\CN(c3nc4c(cc3F)c(=O)c(C(=O)O)cn4C3CC3)CC2CN)c1.CS(=O)(=O)O` (racemic) gave an MIC (Escherichia coli [1]) of over 128 µg/mL, an MIC (Enterococcus faecium [2]) of 4 µg/mL and a Ratio [3] of 2. For the same compound, the MIC (Pseudomonas aeruginosa [4]) was over 128 µg/mL, the Ratio (Staphylococcus aureus [5]) was 8 and the MIC50 (Staphylococcus aureus [6]) was 0.5 µg/mL. For the same compound, the MIC90 (Staphylococcus aureus [6]) was 1 µg/mL, the Ratio [7] was 2 and the MIC (Klebsiella pneumoniae [8]) was over 128 µg/mL. It also gave a Ratio (Streptococcus pneumoniae [9]) of 8, an MIC (Streptococcus pneumoniae [10]) of 0.06 µg/mL and a Ratio (Enterococcus faecalis [11]) of 2. It also gave a Ratio [12] of 2, an MIC (Escherichia coli [13]) of over 128 µg/mL and a Ratio (Staphylococcus aureus [14]) of 2. For the same compound, the MIC (Pseudomonas aeruginosa [15]) was over 128 µg/mL, the MIC (Enterococcus faecalis [16]) was 4 µg/mL and the MIC (Klebsiella pneumoniae [17]) was over 128 µg/mL. It also gave an MIC [18] of 0.25 µg/mL, an MIC (Enterococcus faecalis [19]) of 0.25 µg/mL and a Ratio (Enterococcus faecalis [20]) of 2. The Ratio (Enterococcus faecalis [21]) was 8, the Ratio (Enterococcus faecalis [22]) was 8 and the Ratio (Enterococcus faecium [23]) was 8. It also gave an MIC (Pseudomonas aeruginosa [24]) of over 128 µg/mL, an MIC [25] of 0.25 µg/mL and an MIC (Klebsiella pneumoniae [26]) of over 128 µg/mL. The MIC (Escherichia coli [27]) was over 128 µg/mL, the Ratio [28] was 8 and the Ratio (Enterococcus faecalis [29]) was 8. For the same compound, the MIC (Staphylococcus aureus [30]) was 0.03 µg/mL, the MIC (Pseudomonas aeruginosa [31]) was over 128 µg/mL and the MIC (Escherichia coli [32]) was over 128 µg/mL. The MIC (Pseudomonas aeruginosa [33]) was over 128 µg/mL, the Ratio (Streptococcus pneumoniae [34]) was 2 and the MIC (Escherichia coli [35]) was over 128 µg/mL. The MIC (Staphylococcus aureus [36]) was 0.03 µg/mL, the Ratio (Enterococcus faecalis [37]) was 2 and the Ratio (Streptococcus pneumoniae [38]) was 2. It also gave a Ratio (Enterococcus faecium [39]) of 2, an MIC [40] of 0.03 µg/mL and a Ratio (Staphylococcus aureus [41]) of 2. It also gave an MIC (Escherichia coli [42]) of over 128 µg/mL.
